# TDP2 inh: blocks human TDP2 phosphodiesterase activity. recombinant TDP2, T5PNP hydrolysis, p-nitrophenol absorbance 415 nm. inhibition, % at 12.8 µM. hit rate 0.34% among 370,000. AID 720702;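 active = inhibition above the mean of all tested compounds plus 3 SD, set per campaign, cut at about 25% in these data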;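 also: 0% = DMSO with enzyme and 100% = buffer with substrate but no TDP2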
# Target sequence (O95551 whole entry, looked up): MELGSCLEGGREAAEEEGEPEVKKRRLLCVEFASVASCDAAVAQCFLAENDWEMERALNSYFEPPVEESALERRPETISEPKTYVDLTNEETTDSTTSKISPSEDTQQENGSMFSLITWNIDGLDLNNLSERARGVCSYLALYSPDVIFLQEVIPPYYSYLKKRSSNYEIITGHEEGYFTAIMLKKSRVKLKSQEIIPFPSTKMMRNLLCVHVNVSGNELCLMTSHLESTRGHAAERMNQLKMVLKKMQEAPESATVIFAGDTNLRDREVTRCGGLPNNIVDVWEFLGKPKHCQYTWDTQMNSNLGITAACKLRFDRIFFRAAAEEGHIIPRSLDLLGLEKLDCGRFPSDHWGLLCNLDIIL
#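 Assay system: recombinant human TDP2 / Reagent: T5PNP substrate at 5 mM, a TopII-DNA adduct mimic / Measured by: epi absorbance from released p-nitrophenol / Evaluation: % inhibition relative to enzyme-containing and enzyme-free wells / Control set: enzyme-free and DMSO wells / Replicates: each compound tested once, singlicate / Schedule: enzyme reaction with compound for 2 h at 37 °C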
# UHRF1 MBD2 ctr: UHRF1 methyl-DNA binding inhibition. AID 687016. hit rate 0.75% among 370,000. UHRF1 binding to methylated oligo, TR-FRET. inhibition, % at 4.4 µM. Q96T88; in the data active = inhibition above about 21%;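 also: UHRF1 SRA domain binding a hemimethylated CpG hairpin DNA probe; 0% = median of test compound wells and 100% = reference inhibitor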
# MBD2 DNA inh: inhibitors of human MBD2 binding to methylated oligonucleotide; Q9UBB5; TR-FRET; inhibition, % at 4.4 µM; hit rate 0.31% among 370,000; AID 686964; in the data active = inhibition above about 13%
# LEDGF integ inh: blocks HIV-1 LEDGF/p75-dependent DNA integration; TR-FRET IN-LEDGF/p75 DNA integration, Eu/Cy5; inhibition, % at 3.7 µM; hit rate 0.64% among 370,000;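 active = inhibition above the screen-wide mean plus 3 SD, cut at about 13% in these data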;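 also: signal is the Cy5 over europium emission ratio at 671 and 618 nm; 0% = plate median of compound wells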
# IN multimer act: counter-screen for LEDGF/p75 integration inhibitors: HIV-1 integrase multimerization activators | shares compounds with LEDGF integ inh | TR-FRET HIV-1 integrase multimerization, biochemical | activation, % at 7.7 µM | hit rate 17% among 2,000; in the data active = activation above about 8.9%
# TRFRET interf: optically interferes with TR-FRET readout in LEDGF counter-screen. inhibition, % at 7.7 µM. AID 1053135. shares compounds with LEDGF integ inh. TR-FRET optical interference counterscreen, HIV-1 IN multimerization. 2,000 tested, under 10 active;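 active = inhibition above the mean over all tested compounds plus 3 SD, which no compound reached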;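 also: 0% = integrase with antibodies and DMSO and 100% = antibodies without integrase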
# LEDGF integ conf: LEDGF/p75-dependent HIV-1 integration inhibition, confirmation | shares compounds with LEDGF integ inh | TR-FRET LEDGF/p75-dependent HIV-1 integration, biochemical | inhibition, % at 3.7 µM | hit rate 36% among 2,000 | AID 1053136; in the data active = inhibition above about 14%
# Numbers without * were called inactive; . = no result shown. Rows were chosen to be rich in hits. Some 1.6% of all compounds tested hit in one or more screens of this group.
SMILES,TDP2 inh,UHRF1 MBD2 ctr,MBD2 DNA inh,LEDGF integ inh,IN multimer act,TRFRET interf,LEDGF integ conf
O=c1c(Br)ccc(Br)cc1Br,4,-1,4,15*,2,-8,30*
Cc1cc(=O)oc2cc(NC(=O)CC3(CC(=O)O)CCCC3)ccc12,17,-2,-7,21*,-2,5,2
O=C1Nc2ccccc2/C1=N\N=C\c1ccc(O)c(O)c1,-12,-2,-8,45*,37*,-132,81*
Cc1cc2c(nc1C)CCCN2Cc1ccccc1C(F)(F)F,1,-2,-2,5,.,.,.
CC1=N/C(=C/c2ccco2)C(=O)O1,14,10,4,13*,10*,-52,54*
O=C(CSc1ccccc1)Nc1cccc(NC(=O)c2ccco2)c1,-5,0,6,16*,1,-5,-9
Cc1ccc(/C=C/C(=O)Nc2cccc3cccnc23)o1,0,-1,-7,14*,2,-8,1
CS(=O)(=O)N1CCN(c2ccc(NC(=O)CSc3ccc(Cl)cc3)cc2)CC1,3,-1,-5,63*,-2,8,-1
CCn1c(C)cc(/C=C2/NC(=O)N(Cc3ccccc3F)C2=O)c1C,6,-4,-3,-1,.,.,.
O=C(Cc1ccc(Br)cc1)NNC(=O)c1cccs1,4,-2,3,14*,0,0,0
Oc1cccc(Nc2ccccc2)c1,3,-1,0,16*,26*,-83,1
COc1ccc2c(c1)Sc1ccc(Cl)cc1N2,-7,9,-3,-1,.,.,.
CCn1c(SCC(=O)Nc2ccccc2-c2ccccc2)nnc1-c1ccc(C)cc1,-7,2,2,-4,.,.,.
COC(=O)C(C(=O)OC)[C@H]1C=C[C@@H](C(=O)NS(=O)(=O)c2ccc(C)cc2)N(C(C)=O)C1,-4,5,-1,0,.,.,.
Cc1ccc(CN2CCN(c3ncccn3)CC2)o1,0,-3,-1,-3,.,.,.
C=C(C)C(=O)Nc1cccc(C2=NOC3(C2)C[C@@H](C(N)=O)N(C(=O)[C@H]2CCC(=O)N2)C3)c1 (stereo partly drawn),-3,16,11,28*,5,-25,24*
COc1ccc(C2=CCN(C)C(=O)N2c2ccc([N+](=O)[O-])cc2)cc1,6,-2,0,-4,.,.,.
COc1cc(-c2ccc3c(=O)c4ccccc4sc3c2)cc(OC)c1OC,3,-3,-4,16*,9.3*,-32,-8
CCOC(=O)C1(Cc2ccccc2)CCN(Cc2ccccc2[N+](=O)[O-])CC1,3,1,-2,-2,.,.,.
N#Cc1ccsc1NC(=O)CN1CCN(S(=O)(=O)c2ccccc2C(F)(F)F)CC1,0,-1,1,79*,1,-7,2
Cc1cc2nc3n(c2cc1C)CC1CC(C(=O)NCc2ccco2)N(C)C31 (stereo not drawn),14,45*,8,27*,0,0,-8
CN(C)c1ccc(NC(=O)CSc2nnc(-c3ccco3)c(-c3ccco3)n2)cc1,7,-10,-2,11,.,.,.
Cc1cc(Br)c(NC(=O)Cn2c([N+](=O)[O-])cnc2C)cc1C,-6,-1,-3,-2,.,.,.
Cc1cc(NC(=O)CCCS(=O)(=O)c2nc(-c3cccs3)cc(C(F)(F)F)n2)no1,1,0,-3,19*,-1,5,2
COc1ccc(C(C#N)CC(=O)c2ccc(OCc3ccccc3)c(OC)c2)cc1OC (stereo not drawn),-5,3,1,60*,-2,8,-5
SMILES,TDP2 inh,UHRF1 MBD2 ctr,MBD2 DNA inh,LEDGF integ inh,IN multimer act,TRFRET interf,LEDGF integ conf
Cc1ccccc1N(C)C(=O)C1CCCN1S(=O)(=O)c1cccc2cccnc12 (stereo not drawn),-10,2,4,-4,.,.,.
COCCCN1C(=O)[C@H](CC(=O)NCc2cccc(C(F)(F)F)c2)[C@]2(C(=O)OC)CCCCC=C12,3,0,3,-1,.,.,.
Cc1occc1-c1nnc(SCC(=O)N[C@@H]2CCc3ccccc32)n1-c1ccccc1,-1,-4,-3,5,.,.,.
COc1ccc(C2Nc3ccccc3C(=O)N2Cc2ccccc2)cc1COc1ccc(NC(C)=O)cc1 (stereo not drawn),11,-2,1,-1,.,.,.
NC(c1ccccc1)c1csc(Nc2ccccn2)n1 (stereo not drawn),10,-2,1,7,.,.,.
C=CCNC(=S)N/N=C(\C)c1ccc(OC)cc1,-2,27*,10,16*,1,-4,-10
CCOc1cccc(=O)c2c(C)n(Cc3ccco3)c(C)c12,-5,2,0,31*,1,-5,13
CCCC(=O)N1CCCC1(C)C(=O)Nc1cc(C)ccc1C (stereo not drawn),3,3,0,85*,0,1,-14
COc1ccccc1NS(=O)(=O)c1cccc(NC(=O)Nc2ccccc2)c1,2,-3,-1,0,.,.,.
CN(C(=O)c1ccccc1OCC(=O)Nc1ccc(Br)cc1)c1ccccc1,-6,0,-1,-1,.,.,.
O=S1(=O)CCOCCCN1Cc1cccc(C(F)(F)F)c1,-2,-2,-3,1,.,.,.
CCn1c(C)cc(/C=C2\NC(=O)N(Cc3ccccc3)C2=O)c1C,-11,1,2,17*,1,-3,-4
Oc1cccc(/C=N/NC(=S)NCCN2CCOCC2)c1O,13,30*,5,79*,5,-26,-5
CCN1C[C@@H]2[C@@H]3C(=O)N(C)C(=O)[C@@H]3[C@](CC)(C(=O)OC)N2C1=NCc1ccccc1,10,21*,10,65*,-2,9,2
CCC(C(=O)NCc1ccco1)n1nc(C)c2c(C)n(-c3ccccc3)nc2c1=O (stereo not drawn),-26,4,0,0,.,.,.
O=C(N1CCCCCC1)N1CCN(C(=O)N2CCOCC2)CC1,6,5,5,31*,0,1,0
Cn1cccc1CC(=O)N/N=C/c1ccco1,0,-1,-2,5,.,.,.
CCc1csc(N2[C@H](CN(CCOC)S(=O)(=O)c3ccccc3[N+](=O)[O-])[C@H](c3ccccc3)[C@@H]2CO)n1,5,3,4,-3,.,.,.
CCCn1c(NC(=O)c2ccccc2)nc2ccccc21,-8,-1,2,19*,-3,13,24*

# Source: PubChem BioAssay (The Scripps Research Institute Molecular Screening Center)
